Reference: ChEMBL document CHEMBL4368925, “Design, synthesis, and screening of novel ursolic acid derivatives as potential anti-cancer agents that target the HIF-1α pathway” (Bioorg Med Chem Lett, 2019)

These compounds were tested on Hep 3B2 (assay: Cytotoxicity against human Hep3B cells assessed as reduction in cell viability after 24 hrs in normoxic condition by MTT assay).
Type: cell-based
Method in brief: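 Hep3B viability by MTT assay after 24 h compound treatment under normoxia; table values are means, n=3.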
`C[C@H]1[C@H](C)CC[C@]2(C(=O)O)CC[C@]3(C)C(=CC[C@@H]4[C@@]5(C)CC(=C\c6ccc(Cl)cc6Cl)/C(=N\NC(=N)N)C(C)(C)[C@@H]5CC[C@]43C)[C@H]12` showed an IC50 greater than 100 µM. `C[C@H]1[C@H](C)CC[C@]2(C(=O)OCc3c(Cl)cccc3Cl)CC[C@]3(C)C(=CC[C@@H]4[C@@]5(C)CC/C(=N\NC(=N)N)C(C)(C)[C@@H]5CC[C@]43C)[C@H]12` showed an IC50 of 22.3 µM. For `C[C@H]1[C@H](C)CC[C@]2(C(=O)O)CC[C@]3(C)C(=CC[C@@H]4[C@@]5(C)CC(=C\c6ccc(F)cc6)/C(=N\NC(=N)N)C(C)(C)[C@@H]5CC[C@]43C)[C@H]12`, the IC50 was greater than 100 µM. With `C[C@H]1[C@H](C)CC[C@]2(C(=O)O)CC[C@]3(C)C(=CC[C@@H]4[C@@]5(C)CC(=C\c6ccccc6Cl)/C(=N\NC(=N)N)C(C)(C)[C@@H]5CC[C@]43C)[C@H]12` the IC50 was greater than 100 µM. With `C[C@H]1[C@H](C)CC[C@]2(C(=O)O)CC[C@]3(C)C(=CC[C@@H]4[C@@]5(C)CC[C@H](O)C(C)(C)[C@@H]5CC[C@]43C)[C@H]12` [URSOLIC ACID] the IC50 was 23.8 µM. `C[C@H]1[C@H](C)CC[C@]2(C(=O)O)CC[C@]3(C)C(=CC[C@@H]4[C@@]5(C)CC(=C\c6ccccc6)/C(=N\NC(=N)N)C(C)(C)[C@@H]5CC[C@]43C)[C@H]12` gave an IC50 greater than 100 µM. Compound `C[C@H]1[C@H](C)CC[C@]2(C(=O)O)CC[C@]3(C)C(=CC[C@@H]4[C@@]5(C)CC(=C\c6c(Cl)cccc6Cl)/C(=N\NC(=N)N)C(C)(C)[C@@H]5CC[C@]43C)[C@H]12` has an IC50 greater than 100 µM. `C[C@H]1[C@H](C)CC[C@]2(C(=O)O)CC[C@]3(C)C(=CC[C@@H]4[C@@]5(C)CC(=C\c6ccccc6Br)/C(=N\NC(=N)N)C(C)(C)[C@@H]5CC[C@]43C)[C@H]12` gave an IC50 greater than 100 µM. `C[C@H]1[C@H](C)CC[C@]2(C(=O)O)CC[C@]3(C)C(=CC[C@@H]4[C@@]5(C)CC(=C\c6cccs6)/C(=N\NC(=N)N)C(C)(C)[C@@H]5CC[C@]43C)[C@H]12` was tested, and the IC50 was greater than 100 µM. `C[C@H]1[C@H](C)CC[C@]2(C(=O)OCc3cccc(Cl)c3)CC[C@]3(C)C(=CC[C@@H]4[C@@]5(C)CC/C(=N\NC(=N)N)C(C)(C)[C@@H]5CC[C@]43C)[C@H]12` showed an IC50 of 34.1 µM. `C[C@H]1[C@H](C)CC[C@]2(C(=O)OCc3ccc(F)cc3)CC[C@]3(C)C(=CC[C@@H]4[C@@]5(C)CC/C(=N\NC(=N)N)C(C)(C)[C@@H]5CC[C@]43C)[C@H]12` was tested, and the IC50 was 12.9 µM. For `CCCCCOC(=O)[C@]12CC[C@@H](C)[C@H](C)[C@H]1C1=CC[C@@H]3[C@@]4(C)CC/C(=N\NC(=N)N)C(C)(C)[C@@H]4CC[C@@]3(C)[C@]1(C)CC2`, the IC50 was 22 µM. `Cc1ccc(COC(=O)[C@]23CC[C@@H](C)[C@H](C)[C@H]2C2=CC[C@@H]4[C@@]5(C)CC/C(=N\NC(=N)N)C(C)(C)[C@@H]5CC[C@@]4(C)[C@]2(C)CC3)cc1` was tested, and the IC50 was 18 µM. In the case of `C[C@H]1[C@H](C)CC[C@]2(C(=O)O)CC[C@]3(C)C(=CC[C@@H]4[C@@]5(C)CC(=C\c6ccc([N+](=O)[O-])cc6)/C(=N\NC(=N)N)C(C)(C)[C@@H]5CC[C@]43C)[C@H]12`, the IC50 is reported as greater than 100 µM. In the case of `C[C@H]1[C@H](C)CC[C@]2(C(=O)O)CC[C@]3(C)C(=CC[C@@H]4[C@@]5(C)CC(=C\c6ccccc6F)/C(=N\NC(=N)N)C(C)(C)[C@@H]5CC[C@]43C)[C@H]12`, the IC50 is reported as greater than 100 µM. In the case of `Cc1ccc(/C=C2\C[C@]3(C)[C@H]4CC=C5[C@@H]6[C@@H](C)[C@H](C)CC[C@]6(C(=O)O)CC[C@@]5(C)[C@]4(C)CC[C@H]3C(C)(C)\C2=N\NC(=N)N)cc1`, the IC50 is reported as greater than 100 µM. For `C[C@H]1[C@H](C)CC[C@]2(C(=O)O)CC[C@]3(C)C(=CC[C@@H]4[C@@]5(C)CC/C(=N\NC(=N)N)C(C)(C)[C@@H]5CC[C@]43C)[C@H]12`, the IC50 was greater than 100 µM. In the case of `C[C@H]1[C@H](C)CC[C@]2(C(=O)O)CC[C@]3(C)C(=CC[C@@H]4[C@@]5(C)CC(=C\c6ccco6)/C(=N\NC(=N)N)C(C)(C)[C@@H]5CC[C@]43C)[C@H]12`, the IC50 is reported as greater than 100 µM. Compound `C[C@H]1[C@H](C)CC[C@]2(C(=O)OCc3ccc(Cl)cc3Cl)CC[C@]3(C)C(=CC[C@@H]4[C@@]5(C)CC/C(=N\NC(=N)N)C(C)(C)[C@@H]5CC[C@]43C)[C@H]12` has an IC50 greater than 100 µM. `COC(=O)[C@]12CC[C@@H](C)[C@H](C)[C@H]1C1=CC[C@@H]3[C@@]4(C)CC/C(=N\NC(=N)N)C(C)(C)[C@@H]4CC[C@@]3(C)[C@]1(C)CC2` was tested, and the IC50 was greater than 100 µM. In the case of `C[C@H]1[C@H](C)CC[C@]2(C(=O)O)CC[C@]3(C)C(=CC[C@@H]4[C@@]5(C)CC(=C\c6cccc7ccccc67)/C(=N\NC(=N)N)C(C)(C)[C@@H]5CC[C@]43C)[C@H]12`, the IC50 is reported as greater than 100 µM. In the case of `C[C@H]1[C@H](C)CC[C@]2(C(=O)O)CC[C@]3(C)C(=CC[C@@H]4[C@@]5(C)CC(=C\c6cccc(F)c6)/C(=N\NC(=N)N)C(C)(C)[C@@H]5CC[C@]43C)[C@H]12`, the IC50 is reported as 10.5 µM. `CCOC(=O)[C@]12CC[C@@H](C)[C@H](C)[C@H]1C1=CC[C@@H]3[C@@]4(C)CC/C(=N\NC(=N)N)C(C)(C)[C@@H]4CC[C@@]3(C)[C@]1(C)CC2` gave an IC50 of 6 µM. For `C[C@H]1[C@H](C)CC[C@]2(C(=O)O)CC[C@]3(C)C(=CC[C@@H]4[C@@]5(C)CC(=C\c6cccc(Cl)c6)/C(=N\NC(=N)N)C(C)(C)[C@@H]5CC[C@]43C)[C@H]12`, the IC50 was greater than 100 µM. With `C[C@H]1[C@H](C)CC[C@]2(C(=O)O)CC[C@]3(C)C(=CC[C@@H]4[C@@]5(C)CC/C(=N\NC(N)=S)C(C)(C)[C@@H]5CC[C@]43C)[C@H]12` the IC50 was greater than 100 µM. Compound `C[C@H]1[C@H](C)CC[C@]2(C(=O)O)CC[C@]3(C)C(=CC[C@@H]4[C@@]5(C)CC/C(=N\NC(N)=O)C(C)(C)[C@@H]5CC[C@]43C)[C@H]12` has an IC50 of 69.8 µM. With `C[C@H]1[C@H](C)CC[C@]2(C(=O)O)CC[C@]3(C)C(=CC[C@@H]4[C@@]5(C)CC(=C\c6cccc(Br)c6)/C(=N\NC(=N)N)C(C)(C)[C@@H]5CC[C@]43C)[C@H]12` the IC50 was greater than 100 µM. `C[C@H]1[C@H](C)CC[C@]2(C(=O)OCc3ccc(Cl)cc3)CC[C@]3(C)C(=CC[C@@H]4[C@@]5(C)CC/C(=N\NC(=N)N)C(C)(C)[C@@H]5CC[C@]43C)[C@H]12` was tested, and the IC50 was 32.1 µM.
